Measured values as given in ChEMBL document CHEMBL2406959, “Synthesis and evaluation of diaryl sulfides and diaryl selenide compounds for antitubulin and cytotoxic activity” (Bioorg Med Chem Lett, 2013).

Key:
[1] = species on record: Bos taurus; experiment: Displacement of [3H]colchicine from bovine brain tubulin at 5 uM after 10 mins by scintillation counting analysis relative to control
[2] = species on record: Bos taurus; experiment: Displacement of [3H]colchicine from bovine brain tubulin at 1 uM after 10 mins by scintillation counting analysis relative to control
[3] = system: PC-3; experiment: Cytotoxicity against human PC3 cells after 48 hrs by sulforhodamine B assay; format: functional, cell-based; conditions: PC-3, 48 h
[4] = system: HT-29; experiment: Cytotoxicity against human HT-29 cells after 48 hrs by sulforhodamine B assay; format: functional, cell-based; conditions: HT-29, 48 h
In short: (§1)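 Human 786 (kidney), HT-29 (colon) and PC-3 (prostate) cancer cells exposed to compounds for 48 h at 37 °C.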

[5] = system: MCF7; experiment: Cytotoxicity against human MCF7 cells after 96 hrs by sulforhodamine B assay; format: functional, cell-based; conditions: MCF7, 96 h
In short: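 Human MCF-7 breast cancer cells incubated with compounds for 96 h at 37 °C.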

[6] = Inhibition of bovine brain tubulin polymerization incubated for 15 mins prior to GTP addition measured after 20 mins by spectrophotometry; parameters: species or system Bos taurus
[7] = Cytotoxicity against human 786 cells after 48 hrs by sulforhodamine B assay; format: functional, cell-based; in short: as §1
[8] = molecular target: Tubulin; experiment: Inhibition of tubulin (unknown origin) polymerization after 20 mins; format: protein-complex assay, Homo sapiens

## COc1ccc(Sc2cc(OC)c(OC)c(OC)c2)cc1N
[1]
  inhibition: 95%
[2]
  inhibition: 74%
[3]
  IC50: 530 nM
[4]
  IC50: 1310 nM
[5]
  IC50: 8 nM
[6]
  IC50: 740 nM
[7]
  IC50: 1240 nM

## COc1ccc(Sc2cc(OC)c(OC)c(OC)c2)cc1[N+](=O)[O-]
[1]
  inhibition: 58%
[3]
  IC50: 200 nM
[4]
  IC50: 630 nM
[5]
  IC50: 1000 nM
[6]
  IC50: 2800 nM
[7]
  IC50: 1710 nM

## COc1ccc([Se]c2cc(OC)c(OC)c(OC)c2)cc1
[1]
  inhibition: 94%
[2]
  inhibition: 74%
[3]
  IC50: 80 nM
[4]
  IC50: 280 nM
[5]
  IC50: 10 nM
[6]
  IC50: 620 nM
[7]
  IC50: 680 nM

## COc1cc(SSc2cc(OC)c(OC)c(OC)c2)cc(OC)c1OC
[1]
  inhibition: 9%
[3]
  IC50: 6750 nM
[4]
  IC50: 76500 nM
[5]
  IC50: > 10000 nM
[6]
  IC50: 5400 nM
[7]
  IC50: 112000 nM

## COc1ccc(/C=C\c2cc(OC)c(OC)c(OC)c2)cc1O [COMBRETASTATIN A4]
[3]
  IC50: 1000 nM
[5]
  IC50: 6 nM
[7]
  IC50: 5000 nM

## COc1ccc(/C=C\c2cc(OC)c(OC)c(OC)c2)cc1[N+](=O)[O-]
[8]
  IC50: 1800 nM

## COc1ccc([Se]c2ccc(OC)cc2)cc1
[3]
  IC50: 8800 nM
[4]
  IC50: 210000 nM
[5]
  IC50: > 10000 nM
[6]
  IC50: > 20000 nM

## COc1cccc2c1C(=O)c1c(O)c3c(c(O)c1C2=O)C[C@@](O)(C(=O)CO)C[C@@H]3O[C@H]1C[C@H](N)[C@H](O)[C@H](C)O1 [DOXORUBICIN]
[4]
  IC50: 440 nM
[7]
  IC50: 330 nM

## COc1ccc([Se][Se]c2ccc(OC)cc2)cc1
[1]
  inhibition: 34%
[3]
  IC50: 1990 nM
[4]
  IC50: 59500 nM
[5]
  IC50: > 10000 nM
[6]
  IC50: 1700 nM
[7]
  IC50: 20700 nM
